Reference: ChEMBL document CHEMBL1122000 (J Med Chem, 1982)

Assays:
[1] = In vitro narcotic agonist potency of compound as ratio to normorphine (=1) was assessed in mouse vas deferens; assay type: functional
[2] = test system: Rattus norvegicus; assay: (§1) Antagonistic potency of compound after subcutaneous administration in rats; assay type: functional
[3] = organism: Mus musculus; assay: Concentration required for antagonistic activity of normorphine in the mouse vas deferens at the dose ratio of 2.; assay type: functional
[4] = target: T1, Opioid receptor (Rattus norvegicus, UniProt P33533+P34975+P33535); assay: Inhibition of stereospecific [3H]diprenorphine binding to opioid receptors of rat brain homogenates by 50% in the presence of Na
[5] = target: T1, Opioid receptor; assay: Inhibition of stereospecific [3H]diprenorphine binding to opioid receptors of rat brain homogenates by 50% in the absence of Na
[6] = test system: Rattus norvegicus; assay: as §1; assay type: functional; remark: listed apart in the source
How it was run: (§2)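 Rats, 10 animals per dose level. Drugs were given as bases in saline vehicle, sc or orally. Antagonist activity was read in the hot-water tail-flick test. AD50 values were reported with limits.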

[7] = Partition coefficient (logP); assay type: physicochemical; conditions: octanol/water
[8] = test system: Rattus norvegicus; assay: Antagonistic potency of compound after oral administration in rats; assay type: functional; how it was run: as §2
[9] = organism: Mus musculus; assay: Concentration required for antagonistic activity of Met-enkephalin in the mouse vas deferens at the dose ratio of 2.; assay type: functional
[10] = organism: Rattus norvegicus; assay: Duration of action of compound was determined at the AD99 dose level in rats; assay type: functional
How it was run: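 Rats, 10 per dose level; bases in saline vehicle given sc. Antagonism was followed in the hot-water tail-flick test at the AD99 dose, which was extrapolated from AD50 values. Duration of action is given in hours.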

[11] = organism: Mus musculus; assay: Concentration required for antagonistic activity of Met-enkephalin in the mouse vas deferens at the dose ratio of 2; assay type: functional

| Compound | Potency ratio [1] | AD99 [2] [mg/kg] | Concentration [3] [ng/mL] | IC50 [4] [µM] | IC50 [5] [µM] | AD50 [6] [mg/kg] | logP ([7]; read-out: logP) | AD50 [8] [mg/kg] | Concentration [9] [ng/mL] | Duration [10] [h] | Concentration [11] [ng/mL] | logP [7] |
| --- | --- | --- | --- | --- | --- | --- | --- | --- | --- | --- | --- | --- |
| CO[C@@]12CCC(=O)[C@@H]3Oc4c(O)ccc5c4[C@@]31CCN(CC1CC1)[C@@H]2C5 | <0.063 | 0.25 | 0.26 | 0.016 | 0.018 | 0.019 | 3.05 | 4.4 | 11.5 | 8 | – | – |
| C=CCN1CC[C@]23c4c5ccc(O)c4O[C@H]2C(=O)CC[C@@]3(OC)C1C5 | – | 0.15 | 0.46 | – | – | 0.041 | 2.52 | >30 | – | 4 | 7.3 | – |
| O=C1CC[C@@]2(O)[C@H]3Cc4ccc(O)c5c4[C@@]2(CCN3CC2CC2)[C@H]1O5 [NALTREXONE] | – | 0.05 | 0.165 | – | – | 0.009 | – | 1.35 | 9 | 5 | – | 3.047 |
| C=CCN1CC[C@]23c4c5ccc(O)c4O[C@H]2C(=O)CC[C@@]3(OCC)C1C5 | – | 0.14 | 0.33 | – | – | 0.034 | 3.05 | 3.8 | 7.9 | 6 | – | – |
| C=CCN1CC[C@]23c4c5ccc(O)c4O[C@H]2C(=O)CC[C@@]3(O)[C@H]1C5 [NALOXONE] | – | 0.1 | 0.51 | – | – | 0.023 | 1.91 | 13 | 10.1 | 3 | – | – |
| CCO[C@@]12CCC(=O)[C@@H]3Oc4c(O)ccc5c4[C@@]31CCN(CC1CC1)C2C5 | <0.12 | 0.14 | 0.07 | 0.0038 | 0.008 | 0.005 | 3.58 | 1.5 | 4.1 | 4 | – | – |
